In one series the test system is 97-7 cells. The series can be described thus: Cell cycle distribution by flow cytometry. In kind it is cell-based, human. The note with it: 500 nM, 24-h exposure. Put shortly:
(§1)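 Cells grown in standard medium at 37 °C, 5% CO2, then exposed to 500 nM test compound or DMSO for 24 h. Harvested cells were fixed overnight in 70% ethanol at 4 °C and rehydrated in PBS pH 7.4. They were then pelleted, stained with propidium iodide/RNase in the dark at 37 °C for 30 min, and analysed by flow cytometry. Three independent experiments; ANOVA.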

In a further series the test system is SW780 cells. The series can be described thus: Cell cycle distribution by flow cytometry. It is filed as cell-based, human. The note with it: 500 nM, 24-h exposure. Put shortly: as §1
Series [1] can be described thus: Toxicity in treated xenograft-bearing animals. It is filed as in vivo, Balb/c immunodeficient nude mice. The note with it: nude mice, 20 mg kg–1 per day i.p. Put shortly: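 Male Balb/c nude mice aged 6–8 weeks carried flank trocar implants of ~2 mm3 MGH-U3, SW780 or RT112 tumour fragments. At mean 32 mm3, mice were randomised into groups of eight (untreated control or treated). Dosing was 20 mg kg−1 per day i.p. on days 0–3, plus days 6–9 for MGH-U3. Tumours were measured by caliper.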

In another series the test system is RT4 cells. The series is described as follows: Cell cycle distribution by flow cytometry. In kind it is cell-based, human. To be noted: 500 nM, 24-h exposure. Put shortly: as §1
For orientation: Flow cytometry measures light scatter and fluorescence of single cells or particles in a stream.

The subject of series [2] is phospho-ERK in 94-10 cells. The series is described as follows: FGF2-induced and constitutive ERK phosphorylation in 94-10 cells. In kind it is cell-based, human. The note with it: 500 nM, pretreated 1 h, FGF2 5 ng ml–1 + heparin 10 μg ml–1, 15 min. Put shortly:
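94-10 cells (FGFR1-expressing) were pretreated 1 h with or without 500 nM test compound. They were then stimulated 15 min with heparin (10 μg ml–1) with or without FGF2 (5 ng ml–1). Lysis was in RIPAE buffer (Triton X-100, EDTA, SDS, deoxycholate, glycerol, protease inhibitors in PBS), cleared at 12 700 × g, 4 °C. Protein was measured by BCA, immunoblotted for phospho-ERK, reprobed for tubulin and detected by chemiluminescence.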

The test system of the next series is MGH-U3 cells. The series is described as follows: Cell cycle distribution by flow cytometry. It is filed as cell-based, human. To be noted: 500 nM, 24-h exposure. Put shortly:
as §1

In another series the test system is RT112 cells. The series is described as follows: Cell cycle distribution by flow cytometry. It is filed as cell-based, human. To be noted: 500 nM, 24-h exposure. Put shortly: as §1
The next series has as its target FGFR3 (Homo sapiens, UniProt P22607). The series is described as follows: FGFR3 phosphorylation in RT112 cells. It is filed as cell-based. To be noted: 500 nM, 0–24 h. Put shortly:
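RT112 cells were exposed to 500 nM test compound for 0–24 h and lysed in RIPAE buffer, cleared at 12 700 × g, 4 °C. FGFR3 was immunoprecipitated with an extracellular-domain antibody. Blots were probed with anti-phosphotyrosine (4G10), then stripped (Tris pH 7.5/urea, 55 °C, 30 min) and reprobed for FGFR3. Detection was by chemiluminescence.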

The structures appear in SMILES notation.

The text below walks through data of publication PMC3039817 (British Journal of Cancer, 2010).

Sequence of FGFR3 (P22607 397-758 limits assumed): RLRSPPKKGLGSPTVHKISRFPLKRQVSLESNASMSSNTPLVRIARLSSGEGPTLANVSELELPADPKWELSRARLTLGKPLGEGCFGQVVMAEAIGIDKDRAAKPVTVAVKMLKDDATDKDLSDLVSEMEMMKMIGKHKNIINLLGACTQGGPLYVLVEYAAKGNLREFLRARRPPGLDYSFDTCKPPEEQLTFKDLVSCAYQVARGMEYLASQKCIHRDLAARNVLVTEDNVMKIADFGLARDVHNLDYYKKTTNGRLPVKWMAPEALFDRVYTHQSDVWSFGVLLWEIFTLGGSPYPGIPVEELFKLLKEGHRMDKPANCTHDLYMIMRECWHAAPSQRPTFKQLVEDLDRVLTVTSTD

In the case of `CCN(CC)CCCCNc1ncc2cc(-c3cc(OC)cc(OC)c3)c(NC(=O)NC(C)(C)C)nc2n1` [PD173074, 1-tert-butyl-3-[6-(3,5-dimethoxy-phenyl)-2-(4-diethylamino-butylamino)-pyrido[2,3-d]pyrimidin-7-yl]-urea], the cell cycle distribution entry is listed as “significant increase in the proportion of cells in G1” in the series on 97-7 cells; “no significant change in cell cycle distribution” in the series with SW780 cells; “significant increase in the proportion of cells in G1” in the series on RT4 cells; “significant increase in the proportion of cells in G1” with MGH-U3 cells; “significant increase in the proportion of cells in G1” in the series on RT112 cells. Besides, in series [1], the “toxicity in treated animals” value is on record as “No evidence of significant toxicity”. Moreover, in series [2], the “FGF-induced and constitutive ERK phosphorylation” value is “block both FGF-induced and constitutive ERK phosphorylation”. Moreover, on FGFR3, the “FGFR3 phosphorylation, time-course” value is “rapid and sustained inactivation of FGFR3”.
As for `CN1CCN(c2ccc3nc(-c4c(N)c5c(F)cccc5[nH]c4=O)[nH]c3c2)CC1` [TKI-258], the cell cycle distribution entry is on record as “significant increase in the proportion of cells in G1” in the series on 97-7 cells; “no significant change in cell cycle distribution” with SW780 cells; “significant increase in the proportion of cells in G1” in the series on RT4 cells; “significant increase in the proportion of cells in G1” with MGH-U3 cells; “significant increase in the proportion of cells in G1” with RT112 cells.
